Measured values taken from the RNAGym collection of RNA variant scans (doi:10.1126/science.aae0568).
Variants at the floor of the assay were thinned out.

B1: tRNA (parent)
chain: GUUCCGUUGGCGUAAUGGUAACGCGUCUCCCUCCUAAGGAGAAGACUGCGGGUUCGAGUCCCGUACGGAACG

Variants of: B1
Test: yeast fitness relative to wild type (ratio to wild type); higher = fitter; tRNA-Arg(CCU), competitive growth, 37 C, YPD
How it was run: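 Amplicons of the tRNA-Arg(CCU) gene were sequenced, 100-nucleotide paired-end, from the start population and from each end population of a pooled yeast competition. The competition, in six parallel replicates, lasted 24 hours in YPD at 37°C. Fitness relative to wild type was calculated from changes in genotype frequencies. Genotypes had to have ≥ 100 starting reads, and estimates < 0.5 were set to 0.5.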

| Variant | yeast fitness |
| --- | --- |
| A20G U47C G58U A65U | ≤ 0.5 |
| A20G C30A C31U A45C C55G | ≤ 0.5 |
| A20G G25C | 0.985 |
| A20G G25A | 0.904 |
| A20G C24A C27U | 0.609 |
| A20U A37C A43U | 0.59 |
| A20G C31A G68A | 0.575 |
| A20G G48A C49G | 0.635 |
| A20G C22U U53A | ≤ 0.5 |
| A20G G25A C49U | 0.781 |
| A20G C60A U64A C66U | ≤ 0.5 |
| A20G G51C G67A | 0.534 |
| A20G C30G G38A | ≤ 0.5 |
| A20G U26C A65C | 0.704 |
| A20G G23C G50A | ≤ 0.5 |
| A20G C34G A42C A43U | 0.604 |
| A20G C24G C27U A40C | 0.532 |
| A20G G56C A70U | 0.859 |
| A20G U26A A70U | 0.717 |
| A20G C27G U35G | ≤ 0.5 |
| A20G C24U C46U | 0.733 |
| A20U A37U U59C | 0.675 |
| A20G C24G C30G | ≤ 0.5 |
| A20G C24U G68C | 0.573 |

| Variant | yeast fitness |
| --- | --- |
| A20U A43C U54C | ≤ 0.5 |
| A20G G63A A70G | 0.634 |
| A20G C29U G48C G52A | ≤ 0.5 |
| A20G G25C C33U C49A U53A G67A | ≤ 0.5 |
| A20G C34A | 0.69 |
| A20U A37U | 0.811 |
| A20G C31G C61U | 0.659 |
| A20G C31G C60G G63C | ≤ 0.5 |
| A20G C27G A42C C55A | ≤ 0.5 |
| A20G C30U A45G | 0.524 |
| A20U A40G A42G G50A | ≤ 0.5 |
| A20G C34A A42U G58A C62U G63A | 0.583 |
| A20U A21C C27A G41A | ≤ 0.5 |
| A20G C60G C66G A69G | 0.554 |
| A20G U35C G63A A70U | ≤ 0.5 |
| A20G C34G C55G U59C C60U G67U | ≤ 0.5 |
| A20U A40U U59A | ≤ 0.5 |
| A20G U53C C55A | ≤ 0.5 |
| A20G C24U C31A G68C | ≤ 0.5 |
| A20G G67A A69U | 0.516 |
| A20U A42G A65G | 0.689 |
| A20G U47A U53A | ≤ 0.5 |
| A20G U28A C30G U59C | ≤ 0.5 |
| A20G C31U A42U C46U U59G A65U | ≤ 0.5 |

| Variant | yeast fitness |
| --- | --- |
| A20G C27A A40G C46G C62G | ≤ 0.5 |
| A20G C29A A65C | 0.544 |
| A20G C60G G68A | ≤ 0.5 |
| A20G C61A | 0.706 |
| A20G C27A C31A C61U | ≤ 0.5 |
| A20G C24G C27U C62A C66A | ≤ 0.5 |
| A20U A36G G67C A69C | ≤ 0.5 |
| A20G U59A A70C | 0.646 |
| A20U | 0.986 |
| A20G C31G A70G | 0.715 |
| A20G C24U C33U A43C C55A U59C | 0.539 |
| A20G C31G C61G C66U A69U | 0.545 |
| A20G C34G A37C C66U | ≤ 0.5 |
| A20U A43G G58A | 0.91 |
| A20G C49U A69C | 0.786 |
| A20G C24A C27A A69C | 0.591 |
| A20G C49U U53G A65G | ≤ 0.5 |
| A20U A40U A69U | 0.73 |
| A20G C33U C61G G68C | ≤ 0.5 |
| A20G G56C | 0.61 |
| A20U A40G A57G | 0.67 |
| A20G G38A C46U | 0.883 |
| A20U A37U C55U | ≤ 0.5 |
| A20G C33U G52A G63A | 0.707 |

| Variant | yeast fitness |
| --- | --- |
| A20G C33U | 0.798 |
| A20G U53C | 0.682 |
| A20G U47C | 0.947 |
| A20U A42C G48A | 0.543 |
| A20U A21G C29G C49G G63C | ≤ 0.5 |
| A20G C27G A36G | 0.504 |
| A20U A36G A70U | 0.626 |
| A20G C49A | 0.655 |
| A20U A43U C49A G58C | 0.535 |
| A20U A21C | 0.651 |
| A20U A21G | 0.947 |
| A20G C24U G52A A57G C66U | ≤ 0.5 |
| A20U A42U G67A G68C | ≤ 0.5 |
| A20G C34G G41C | ≤ 0.5 |
| A20G C27U C66U | 0.689 |
| A20U A21G C22A C49G | ≤ 0.5 |
| A20G G51C | 0.581 |
| A20G C24A A45C | ≤ 0.5 |
| A20G C46U G50C C61A | 0.572 |
| A20G C60A C61G | ≤ 0.5 |
| A20G U32G | 0.672 |
| A20G U32C | 0.949 |
| A20U A21U C31G C55A C66U | ≤ 0.5 |
| A20G C46U G63A | 0.82 |

| Variant | yeast fitness |
| --- | --- |
| A20G G67A | 0.95 |
| A20G C34G U47C | ≤ 0.5 |
| A20G C62U | 1.05 |
| A20G G44A C62U | 0.628 |
| A20G G23A | 0.89 |
| A20G G23C | 0.727 |
| A20G U54G C66G | ≤ 0.5 |
| A20G G23C C31G G50A | ≤ 0.5 |
| A20G U32A A43C U53G | 0.607 |
| A20G C24A C29G A37U G39A U47C | ≤ 0.5 |
| A20G U35G A65U | ≤ 0.5 |
| A20G C33G G56A | 0.639 |
| A20G C66A | 0.635 |
| A20G U35C A70U | 0.629 |
| A20G C31U A42U C46U A65C | ≤ 0.5 |
| A20G C34G A43U C66U | 0.546 |
| A20G G50A U59C | 0.571 |
| A20G C60A | 0.751 |
| A20U A37G C66A A69U | ≤ 0.5 |
| A20G C31U G41C A43C C60G | ≤ 0.5 |
| A20G G39C A45C C49G | ≤ 0.5 |
| A20U A42U C61U C66U | ≤ 0.5 |
| A20U A37C U53A | 0.682 |
| A20G U35A A37G A43U A45C | ≤ 0.5 |

| Variant | yeast fitness |
| --- | --- |
| A20G C33G G56A A65C | ≤ 0.5 |
| A20G G38A | 0.912 |
| A20G U26C G39A G50A | ≤ 0.5 |
| A20G G38A C46U A70U | 0.594 |
| A20G C24G C33A A36U | ≤ 0.5 |
| A20G C24U C49G G50A | ≤ 0.5 |
| A20U A36U G44C | ≤ 0.5 |
| A20G C31U A69C | 0.833 |
| A20U A21U C33G U35G G50U G68A | 0.637 |
| A20G U26A G63A | 0.613 |
| A20G U28A | 0.807 |
| A20G U28G | 0.86 |
| A20G C34G G41C G52A | ≤ 0.5 |
| A20G C27U C49U A57G | ≤ 0.5 |
| A20U A42U U59A | 0.59 |
| A20U A43G A70U | 0.661 |
| A20G G44A U54C | 0.712 |
| A20G U54C | 0.719 |
| A20G U47C U54G C66G | ≤ 0.5 |
| A20G C22U G67U | 0.559 |
| A20G C27U A37U | ≤ 0.5 |
| A20G C55G C61U | 0.534 |
| A20G C46U | 0.942 |
| A20G G41A | 1.2 |

| Variant | yeast fitness |
| --- | --- |
| A20G G41C | 1.01 |
| A20U A36C C60A | ≤ 0.5 |
| A20G C49A A65G | 0.619 |
| A20G U26C | 0.984 |
| A20G G68A | 0.917 |
| A20G C27U U28G G68A | ≤ 0.5 |
| A20G G38U A43C A57U | ≤ 0.5 |
| A20G C29A C34G A42C C49G G68A | ≤ 0.5 |
| A20G U32G G58C C61A A65U | ≤ 0.5 |
| A20G C30A A69C | 0.752 |
| A20G C29G | 0.609 |
| A20G G52C | 0.613 |
| A20G C31U A36C C61U A65C | ≤ 0.5 |
| A20G C27G U47G C62U A65U | ≤ 0.5 |
| A20G C34A G58A | 0.622 |
| A20G G23C C31U C46G | 0.526 |
| A20U A42C | 0.648 |
| A20U A43U C49A G68A | ≤ 0.5 |
| A20U A36G C55G | 0.579 |
| A20G C34A A57U | ≤ 0.5 |
| A20G C30A G48A U64C | ≤ 0.5 |
| A20G G38C A70U | 0.57 |
| A20G G38C A40C | 0.662 |
